Laboratory results published in ChEMBL document CHEMBL3120063, “Identification of chromomoric acid C-I as an Nrf2 activator in Chromolaena odorata” (J Nat Prod, 2014).
The source made the active and inactive calls. The rule behind the calls is not given here.

Columns and labels:
[1] = target: T1, Nuclear factor erythroid 2-related factor 2 (Homo sapiens) (UniProt Q16236); assay: Activation of Nrf2 (unknown origin) expressed in CHO-ARE-Luc cells after 18 hrs by luciferase reporter gene assay; type: cell-based
T1 sequence (whole entry): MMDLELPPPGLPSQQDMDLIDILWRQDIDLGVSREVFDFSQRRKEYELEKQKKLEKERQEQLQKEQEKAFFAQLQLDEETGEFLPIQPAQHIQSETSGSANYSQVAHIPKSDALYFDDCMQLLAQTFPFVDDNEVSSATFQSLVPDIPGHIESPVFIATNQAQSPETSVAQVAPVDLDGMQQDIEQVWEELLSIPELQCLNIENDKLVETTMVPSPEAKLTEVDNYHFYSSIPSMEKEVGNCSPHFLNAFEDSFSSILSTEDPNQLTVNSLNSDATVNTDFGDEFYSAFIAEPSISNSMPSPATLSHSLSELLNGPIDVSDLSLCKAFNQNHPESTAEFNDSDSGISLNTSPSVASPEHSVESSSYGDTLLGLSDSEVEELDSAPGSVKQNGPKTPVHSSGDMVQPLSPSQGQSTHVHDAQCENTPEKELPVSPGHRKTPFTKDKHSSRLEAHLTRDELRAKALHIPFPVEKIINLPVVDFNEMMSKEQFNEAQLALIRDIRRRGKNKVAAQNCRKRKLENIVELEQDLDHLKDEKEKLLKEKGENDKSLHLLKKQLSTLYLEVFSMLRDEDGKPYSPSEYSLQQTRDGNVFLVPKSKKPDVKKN
Summary of the method: (§1)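 CHO-ARE-Luc cells, kept in DMEM with 10% FCS, 2 mM glutamine and 4 μg/mL puromycin, were exposed to test agents for 18 h. 0.1% DMSO served as vehicle and 100 nM CDDO-IM as positive control. Luciferase was normalized to cell count (Cell Tracker Green CMFDA) and expressed as fold of DMSO control. Three independent experiments, means + SD. CD = concentration doubling the vehicle response.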

[2] = target: T1, Nuclear factor erythroid 2-related factor 2 (Homo sapiens); assay: Activation of Nrf2 (unknown origin) expressed in CHO-ARE luc cells at 10 to 30 uM after 18 hrs by luciferase reporter gene assay; type: cell-based; summary of the method: as §1
[3] = tested on: HEK293; assay: Inhibition of NF-kappaB (unknown origin) expressed in HEK293 cells co-expressing luc gene at 30 uM after 30 mins by luciferase reporter gene assay; type: cell-based; conditions: Homo sapiens
Summary of the method: (§2)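 HEK293/NF-κB-luc cells were stained 1 h with 2 μM Cell Tracker Green CMFDA, seeded at 4×10⁴ cells/well overnight, and pretreated 30 min with compound, 0.1% DMSO, or 5 μM parthenolide (positive control). They were then stimulated with 2 ng/mL TNF-α for 4 h and lysed; luminescence (NF-κB) and fluorescence (cell count) were read. n = 3.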

[4] = target: T2, Nuclear factor erythroid 2-related factor 2 (Mus musculus) (UniProt Q60795); assay: Activation of Nrf2 in mouse Nrf2 deficient embryonic fibroblasts assessed as induction of HO-1expression at 10 uM after 18 hrs by immunoblotting analysis
T2 sequence (whole entry): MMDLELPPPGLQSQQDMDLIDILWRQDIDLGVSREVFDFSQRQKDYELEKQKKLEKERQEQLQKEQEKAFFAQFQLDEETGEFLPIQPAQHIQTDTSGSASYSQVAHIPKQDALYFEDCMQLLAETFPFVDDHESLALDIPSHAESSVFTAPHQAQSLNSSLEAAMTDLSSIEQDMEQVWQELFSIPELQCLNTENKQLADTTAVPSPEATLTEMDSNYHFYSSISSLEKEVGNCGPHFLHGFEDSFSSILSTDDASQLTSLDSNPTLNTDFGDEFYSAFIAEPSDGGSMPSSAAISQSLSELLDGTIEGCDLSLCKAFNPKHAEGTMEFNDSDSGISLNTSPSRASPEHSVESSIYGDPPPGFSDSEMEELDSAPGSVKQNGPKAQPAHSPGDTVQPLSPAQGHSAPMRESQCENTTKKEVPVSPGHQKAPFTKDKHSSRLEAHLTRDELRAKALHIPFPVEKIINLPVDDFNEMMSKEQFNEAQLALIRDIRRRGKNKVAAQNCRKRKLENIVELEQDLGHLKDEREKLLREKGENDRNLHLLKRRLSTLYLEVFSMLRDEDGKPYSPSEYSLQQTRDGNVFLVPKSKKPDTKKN
Summary of the method: (§3)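 MEF (WT and isogenic Nrf2−/−) or VSMC were seeded at (3–4) × 10⁵ cells/well and treated next day with 0.1% DMSO or compound for 18 h. Total lysates were run on SDS-PAGE and immunoblotted for HO-1, with actin as loading control. HO-1/actin by densitometry relative to vehicle (set at 1). Three independent experiments.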

[5] = tested on: VSMC; assay: Antiproliferative activity against human VSMC assessed as inhibition of PDGF-induced cell proliferation at 5 uM incubated for 30 mins prior to PDGF challenge measured after 48 hrs by resazurin-mediated fluorescence assay in presence of protoporphyrin 9; type: functional
Summary of the method: (§4)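 Quiescent (serum-starved) VSMC were pretreated 30 min with 0.1% DMSO, compound, or 10 μM tin protoporphyrin IX (HO-1 inhibitor) as indicated, then stimulated 48 h with 20 ng/mL PDGF. After a PBS wash, cells were given 10 μg/mL resazurin in serum-free medium for 45 min; resorufin fluorescence read at ex 535/em 590 nm. Three independent experiments.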

[6] = Cytotoxicity against human VSMC at 2 to 5 uM after 48 hrs by LDH assay
Summary of the method: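 Quiescent VSMC were treated with compound for 48 h. LDH release, measured with a nonradioactive CytoTox kit, was taken as readout of membrane integrity. Three independent experiments, 0.1% DMSO vehicle.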

[7] = tested on: VSMC; assay: Antiproliferative activity against human VSMC assessed as inhibition of PDGF-induced cell proliferation at 2 to 5 uM incubated for 30 mins prior to PDGF challenge measured after 48 hrs by resazurin-mediated fluorescence assay; type: functional; summary of the method: as §4
[8] = target: T1, Nuclear factor erythroid 2-related factor 2 (Homo sapiens); assay: Activation of Nrf2 in human VSMC assessed as induction of HO-1 expression at 3 uM after 18 hrs by immunoblotting analysis; summary of the method: as §3
[9] = target: T2, Nuclear factor erythroid 2-related factor 2 (Mus musculus); assay: Activation of Nrf2 in wild type mouse embryonic fibroblasts assessed as induction of HO-1expression after 18 hrs by immunoblotting analysis; summary of the method: as §3
[10] = Inhibition of NF-kappaB (unknown origin) expressed in HEK293 cells co-expressing luc gene after 30 mins by luciferase reporter gene assay; type: cell-based; conditions: Homo sapiens, HEK293, 0.5 h; summary of the method: as §2
[11] = target: T1, Nuclear factor erythroid 2-related factor 2 (Homo sapiens); assay: Activation of Nrf2 (unknown origin) expressed in CHO-ARE-Luc cells after 18 hrs by luciferase reporter gene assay in presence of GSH; type: cell-based
Summary of the method: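 ARE-luciferase assay in CHO-ARE-Luc cells with the medium supplemented with 2 mM glutathione before compound addition. Luciferase read 18 h later, normalized to cell count and given as fold of 0.1% DMSO control. CDDO-IM 100 nM as positive control. Three independent experiments.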

[12] = target: T1, Nuclear factor erythroid 2-related factor 2 (Homo sapiens); assay: Activation of Nrf2 (unknown origin) expressed in CHO-ARE luc cells at 5.2 uM after 18 hrs by luciferase reporter gene assay relative to vehicle-treated control; type: cell-based; summary of the method: as §1
[13] = target: T1, Nuclear factor erythroid 2-related factor 2 (Homo sapiens); assay: Activation of Nrf2 (unknown origin) expressed in CHO-ARE luc cells at 10 uM after 18 hrs by luciferase reporter gene assay; type: cell-based; summary of the method: as §1

With `CCCCC/C=C/C=C1/C(=O)C=C[C@@H]1C/C=C\CCCC(=O)O` as the compound, how does the Activity [1] read?
Its Activity is “Dose-dependent effect”.

Which Activity [2] does the source give for `COc1ccc(-c2cc(=O)c3c(O)cc(O)cc3o2)cc1` here?
Its Activity is “inactive”.

With `O=C1C[C@@H](c2ccc(O)cc2)Oc2cc(O)cc(O)c21` as the compound, how does the Activity [2] read?
Its Activity is “inactive”.

Which Activity [2] does the source give for `COc1ccc([C@@H]2CC(=O)c3c(O)cc(O)cc3O2)cc1O` here?
Its Activity is “inactive”.

With `CC/C=C\C=C1/C(=O)C=C[C@@H]1CCCCCCCC(=O)O` as the compound, how does the inhibition [3] read?
Its inhibition is “Active”.

With `COc1ccc(-c2cc(=O)c3c(OC)c(OC)c(OC)cc3o2)cc1` as the compound, how does the Activity [2] read?
The Activity was “inactive”.

For `COc1ccc([C@@H]2CC(=O)c3c(cc(OC)c(OC)c3O)O2)cc1OC`, which Activity [2] is on record?
The Activity was “inactive”.

With `CC/C=C\C[C@H]1C(=O)C=C[C@@H]1CCCCCCCC(=O)O` as the compound, how does the inhibition [3] read?
The inhibition was “Active”.

For `COc1cc(O)c2c(=O)c(O)c(-c3ccc(OC)c(O)c3)oc2c1`, which Activity [2] is on record?
Its Activity is “inactive”.

Which Activity [2] does the source give for `COc1ccc(-c2cc(=O)c3c(O)c(OC)c(O)cc3o2)cc1` here?
Its Activity is “inactive”.

With `CC/C=C\CC1C(=O)C=C/C1=C/CCCCCCC(=O)O` (stereo not drawn) as the compound, how does the inhibition [3] read?
Its inhibition is “Active”.

With `COc1cc(O)c2c(c1)O[C@H](c1ccc(O)cc1)[C@@H](O)C2=O` as the compound, how does the Activity [2] read?
Its Activity is “inactive”.

For `COc1ccc(-c2oc3cc(O)c(OC)c(O)c3c(=O)c2O)cc1`, which Activity [2] is on record?
Its Activity is “inactive”.

With `COc1ccc(-c2oc3cc(O)cc(O)c3c(=O)c2O)cc1` as the compound, how does the Activity [2] read?
The Activity was “inactive”.

Which inhibition [3] does the source give for `CC/C=C\CC1C(=O)C=C/C1=C\CCCCCCC(=O)O` (stereo not drawn) here?
Its inhibition is “Active”.

With `CC/C=C\C=C1\C(=O)C=C[C@@H]1CCCCCCCC(=O)O` as the compound, how does the Activity [4] read?
Its Activity is “Active”.

What about the Activity [5] of the same compound?
The Activity was “inactive”.

What about the Activity [6] of the same compound?
The Activity was “Non-toxic”.

What about the inhibition [7] of the same compound?
Its inhibition is “Active”.

And the Activity [8]?
Its Activity is “Active”.

What about the Activity [9] of the same compound?
Its Activity is “Dose-dependent effect”.

What about the IC50 [10] of the same compound?
Its IC50 is 6.9 µM.

And the Activity [11]?
Its Activity is “inactive”.

And the fold change (FC) [12]?
Its fold change (FC) is 2.

And the Activity [13]?
The Activity was “Active”.

With `O=c1c(O)c(-c2ccc(O)cc2)oc2cc(O)cc(O)c12` as the compound, how does the Activity [2] read?
The Activity was “inactive”.

For `COc1ccc(-c2cc(=O)c3c(O)c(OC)c(OC)cc3o2)cc1`, which Activity [2] is on record?
The Activity was “inactive”.

With `COc1ccc([C@@H]2CC(=O)c3c(cc(O)c(OC)c3O)O2)cc1O` as the compound, how does the Activity [2] read?
The Activity was “inactive”.
